# Laboratory results as given in ChEMBL document CHEMBL1932995, “Synthesis of 5-aryl-1,4-benzodiazepine derivatives attached in resorcinaren-PAMAM dendrimers and their anti-cancer activity” (Bioorg Med Chem, 2012).
# Active and inactive are the calls of the source. The rule behind the calls is not given here.
# Legend:
# K562 = test: Growth inhibition of human K562 cells at 50 uM after 48 hrs by SRB assay; format: functional; conditions: for inhibition of growth at 50 µM: K562, 48 h, read-out: GI
# How it was run: (§1)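 Cell lines obtained from NCI, grown in RPMI-1640 with 10% fetal bovine serum, 2 mM glutamine, penicillin G, streptomycin, amphotericin B and 1% non-essential amino acids, at 37 °C, humidified 5% CO2. Cell viability above 95% by trypan blue. Compounds tested in DMSO. Growth read by sulforhodamine B protein staining in microculture per NCI protocol, reported as % inhibition.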
# SK-LU-1 [1] = test: Growth inhibition of human SKLU1 cells at 50 uM after 48 hrs by SRB assay; format: functional; conditions: for inhibition of growth at 50 µM: SK-LU-1, 48 h, read-out: GI; how it was run: as §1
# HCT-15 [2] = test: Growth inhibition of human HCT15 cells at 50 uM after 48 hrs by SRB assay; format: functional; conditions: for inhibition of growth at 50 µM: HCT-15, 48 h, read-out: GI; how it was run: as §1
# MCF7 = test: Growth inhibition of human MCF7 cells at 50 uM after 48 hrs by SRB assay; format: functional; conditions: for inhibition of growth at 50 µM: MCF7, 48 h, read-out: GI; how it was run: as §1
# U-251 = test: Growth inhibition of human U251 cells at 50 uM after 48 hrs by SRB assay; format: functional; conditions: for inhibition of growth at 50 µM: U-251, 48 h, read-out: GI; how it was run: as §1
# PC-3 = test: Growth inhibition of human PC3 cells at 50 uM after 48 hrs by SRB assay; format: functional; conditions: for inhibition of growth at 50 µM: PC-3, 48 h, read-out: GI; how it was run: as §1
# HCT-15 [3] = test: Anticancer activity against human HCT15 cells after 48 hrs by SRB assay; format: functional, cell-based
# SK-LU-1 [4] = test: Anticancer activity against human SKLU1 cells after 48 hrs by SRB assay; format: functional, cell-based
Structure (SMILES),inhibition of growth at 50 µM (K562) [%],inhibition of growth at 50 µM (SK-LU-1 [1]) [%],inhibition of growth at 50 µM (HCT-15 [2]) [%],inhibition of growth at 50 µM (MCF7) [%],inhibition of growth at 50 µM (U-251) [%],inhibition of growth at 50 µM (PC-3) [%],IC50 (HCT-15 [3]),IC50 (SK-LU-1 [4]),growth inhibition (GI) (MCF7),growth inhibition (GI) (PC-3),growth inhibition (GI) (K562),growth inhibition (GI) (SK-LU-1 [1]),growth inhibition (GI) (HCT-15 [2]),growth inhibition (GI) (U-251)
Oc1cc(O)c2cc1C(CCc1ccccc1)c1cc(c(O)cc1O)C(CCc1ccccc1)c1cc(c(O)cc1O)C(CCc1ccccc1)c1cc(c(O)cc1O)C2CCc1ccccc1 (configuration not stated),60.8,14.8,14.7,21.5,47.6,5.4,,,,,,,,
NCCNC(=O)COc1cc(OCC(=O)NCCN)c2cc1C(CCc1ccccc1)c1cc(c(OCC(=O)NCCN)cc1OCC(=O)NCCN)C(CCc1ccccc1)c1cc(c(OCC(=O)NCCN)cc1OCC(=O)NCCN)C(CCc1ccccc1)c1cc(c(OCC(=O)NCCN)cc1OCC(=O)NCCN)C2CCc1ccccc1 (configuration not stated),35.3,30.9,34.9,33.2,37,29,,,,,,,,
CCCCCCCCCCCC1c2cc(c(OCC(=O)NCCN(CCC(=O)NCCN)CCC(=O)NCCN)cc2OCC(=O)NCCN(CCC(=O)NCCN)CCC(=O)NCCN)C(CCCCCCCCCCC)c2cc(c(OCC(=O)NCCN(CCC(=O)NCCN)CCC(=O)NCCN)cc2OCC(=O)NCCN(CCC(=O)NCCN)CCC(=O)NCCN)C(CCCCCCCCCCC)c2cc(c(OCC(=O)NCCN(CCC(=O)NCCN)CCC(=O)NCCN)cc2OCC(=O)NCCN(CCC(=O)NCCN)CCC(=O)NCCN)C(CCCCCCCCCCC)c2cc1c(OCC(=O)NCCN(CCC(=O)NCCN)CCC(=O)NCCN)cc2OCC(=O)NCCN(CCC(=O)NCCN)CCC(=O)NCCN (configuration not stated),100,100,91.3,92,56.5,38.5,,,,,,,,
COC(=O)CN1C(=O)CN=C(c2ccccc2Cl)c2cc(Cl)ccc21,15.9,12.5,12.9,11.8,18.6,12.8,Active,Active,,,,,,
COC(=O)CN1C(=O)CN=C(c2ccccc2)c2cc([N+](=O)[O-])ccc21,30.6,27.5,25.2,22.2,33.7,22.3,,,,,,,,
COC(=O)CN1C(=O)CN=C(c2ccccc2F)c2cc(Cl)ccc21,27.2,19.8,26,24.5,20.7,22.4,,,,,,,,
COC(=O)CN1C(=O)CN=C(c2ccccc2)c2cc(Cl)ccc21,19.7,13.2,12,19.3,11.7,12.3,Active,Active,,,,,,
CCCCCCCCCCCC1c2cc(c(OCC(=O)NCCN)cc2OCC(=O)NCCN)C(CCCCCCCCCCC)c2cc(c(OCC(=O)NCCN)cc2OCC(=O)NCCN)C(CCCCCCCCCCC)c2cc(c(OCC(=O)NCCN)cc2OCC(=O)NCCN)C(CCCCCCCCCCC)c2cc1c(OCC(=O)NCCN)cc2OCC(=O)NCCN (configuration not stated),11.2,16.2,31.5,,18.1,,Active,Active,Active,Active,,,,
NCCNC(=O)CCN(CCNC(=O)COc1cc(OCC(=O)NCCN(CCC(=O)NCCN)CCC(=O)NCCN)c2cc1C(CCc1ccccc1)c1cc(c(OCC(=O)NCCN(CCC(=O)NCCN)CCC(=O)NCCN)cc1OCC(=O)NCCN(CCC(=O)NCCN)CCC(=O)NCCN)C(CCc1ccccc1)c1cc(c(OCC(=O)NCCN(CCC(=O)NCCN)CCC(=O)NCCN)cc1OCC(=O)NCCN(CCC(=O)NCCN)CCC(=O)NCCN)C(CCc1ccccc1)c1cc(c(OCC(=O)NCCN(CCC(=O)NCCN)CCC(=O)NCCN)cc1OCC(=O)NCCN(CCC(=O)NCCN)CCC(=O)NCCN)C2CCc1ccccc1)CCC(=O)NCCN (configuration not stated),,,,,,,Active,Active,Active,Active,Active,Active,Active,Active
